Results on 17 compounds are retold here after ChEMBL document CHEMBL1140206 (J Med Chem, 2008).

The structures appear in SMILES notation.

The target in assay [1] is Neuronal acetylcholine receptor; alpha4/beta2 (Rattus norvegicus, UniProt P09483+P12390). The assay is described as follows: Displacement of [3H]epibatidine from rat recombinant alpha4beta2 nAChR expressed in HEK293 cells. Format: cell-based.
Assay [2] concerns the target T1, Neuronal acetylcholine receptor; alpha3/beta4 (Rattus norvegicus, UniProt P04757+P12392). Briefly: Displacement of [3H]epibatidine from rat recombinant alpha-3-beta-4 nAChR expressed in HEK293 cells. Format: cell-based.
Assay [3] concerns the target Neuronal acetylcholine receptor; alpha4/beta4 (Rattus norvegicus, UniProt P09483+P12392). Briefly: Displacement of [3H]epibatidine from rat recombinant alpha-4-beta-4 nAChR expressed in HEK293 cells. In kind it is cell-based.
The target of assay [4] is Neuronal acetylcholine receptor subunit alpha-7 (Rattus norvegicus, UniProt Q05941). Briefly: Displacement of [3H]MLA from rat alpha-7 nAChR/mouse 5HT3A chimera expressed in human tsA-201 cells.
Neuronal acetylcholine receptor subunit alpha-7 (Rattus norvegicus, UniProt Q05941), sequence (Q05941 23-502 limits assumed): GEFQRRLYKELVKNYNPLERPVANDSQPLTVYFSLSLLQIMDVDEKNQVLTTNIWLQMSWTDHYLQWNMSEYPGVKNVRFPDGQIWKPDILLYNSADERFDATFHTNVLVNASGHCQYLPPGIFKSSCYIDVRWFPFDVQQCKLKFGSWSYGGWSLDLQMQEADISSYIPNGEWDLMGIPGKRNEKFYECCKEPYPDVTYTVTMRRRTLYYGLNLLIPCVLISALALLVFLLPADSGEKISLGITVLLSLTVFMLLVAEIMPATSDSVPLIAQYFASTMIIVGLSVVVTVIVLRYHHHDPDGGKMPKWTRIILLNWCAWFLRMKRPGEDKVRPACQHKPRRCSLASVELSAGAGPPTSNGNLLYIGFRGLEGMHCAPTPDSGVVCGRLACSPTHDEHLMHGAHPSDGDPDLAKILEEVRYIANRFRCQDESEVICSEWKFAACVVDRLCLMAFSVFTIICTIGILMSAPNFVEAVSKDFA
In assay [5] the target is Neuronal acetylcholine receptor; alpha3/beta4 (Rattus norvegicus) (UniProt P04757+P12392). Briefly: Agonist activity at rat alpha-3-beta-4 nAChR expressed in HEK293 cells by FMP assay relative to acetylcholine. Format: functional, cell-based. A digest of the protocol: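 Stable HEK293 line; cells plated 16-24 h, washed, then loaded 30 min at 37 °C with FMP dye in Krebs buffer pH 7.4. Fluorescence (ex 530/em 560 nm) was read before and up to 1 min after agonist addition. Concentration-response curves used maximal responses, fitted to a Hill equation for EC50 and Rmax. Run in duplicate, at least three times.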

For assay [6], the target named is T1, Neuronal acetylcholine receptor; alpha3/beta4. Briefly: Agonist activity at rat alpha-3-beta-4 nAChR expressed in HEK293 cells by FMP assay. Format: functional, cell-based. A digest of the protocol: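 Stable HEK293 line; cells plated 16-24 h, washed, then loaded 30 min at 37 °C with FMP dye in Krebs buffer pH 7.4. Concentration-response curves used maximal responses, fitted to a Hill equation for EC50 and Rmax. Run in duplicate, at least three times.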

Assay [7] has as its target T2, Neuronal acetylcholine receptor; alpha4/beta2 (Homo sapiens, UniProt P17787+P43681). Briefly: Agonist activity at human alpha-4-beta-2 nAChR expressed in Xenopus oocytes by two-electrode voltage clamp technique. In kind it is functional, cell-based, Oocyte. A digest of the protocol: (§1)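 Defolliculated Xenopus oocytes received 40-50 ng total cRNA of human α7, α3+β4 (1:1) or α4+β2 and were kept at 17 °C. Two-electrode clamp at -60 mV used 3 M KCl electrodes in Oocyte Ringer's pH 7.4, with 12 s agonist pulses 5 min apart at 2.5 mL/min. Peak current was normalized to saturating ACh in the same oocyte (10 mM α7; 1 mM α3β4, α4β2).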

The target in assay [8] is T3, Neuronal acetylcholine receptor; alpha3/beta4 (Homo sapiens, UniProt P30926+P32297). The assay is described as follows: Agonist activity at human alpha3beta4 nAChR expressed in Xenopus oocytes by two-electrode voltage clamp technique at 320 uM relative to acetylcholine. Format: functional, cell-based. Particulars: Oocyte. A digest of the protocol:
as §1

The target of assay [9] is T3, Neuronal acetylcholine receptor; alpha3/beta4. Briefly: Agonist activity at human alpha-3-beta-4 nAChR expressed in Xenopus oocytes by two-electrode voltage clamp technique. Format: functional, cell-based, Oocyte. In a few lines: as §1
Assay [10] has as its target T2, Neuronal acetylcholine receptor; alpha4/beta2. Briefly: Agonist activity at human alpha-4-beta-2 nAChR expressed in Xenopus oocytes by two-electrode voltage clamp technique relative to acetylcholine. In kind it is functional, cell-based. The settings on record: Oocyte. In a few lines: as §1
The target in assay [11] is T4, Neuronal acetylcholine receptor subunit alpha-7 (Homo sapiens, UniProt P36544). Briefly: Agonist activity at human alpha-7 nAChR expressed in Xenopus oocytes by two-electrode voltage clamp technique. In kind it is functional, cell-based, Oocyte. A digest of the protocol:
as §1

For assay [12], the target named is T4, Neuronal acetylcholine receptor subunit alpha-7. Briefly: Agonist activity at human alpha-7 nAChR expressed in Xenopus oocytes by two-electrode voltage clamp technique at 320 uM relative to acetylcholine. In kind it is functional, cell-based. The settings on record: Oocyte. In a few lines:
as §1

T3 sequence (P30926 whole entry): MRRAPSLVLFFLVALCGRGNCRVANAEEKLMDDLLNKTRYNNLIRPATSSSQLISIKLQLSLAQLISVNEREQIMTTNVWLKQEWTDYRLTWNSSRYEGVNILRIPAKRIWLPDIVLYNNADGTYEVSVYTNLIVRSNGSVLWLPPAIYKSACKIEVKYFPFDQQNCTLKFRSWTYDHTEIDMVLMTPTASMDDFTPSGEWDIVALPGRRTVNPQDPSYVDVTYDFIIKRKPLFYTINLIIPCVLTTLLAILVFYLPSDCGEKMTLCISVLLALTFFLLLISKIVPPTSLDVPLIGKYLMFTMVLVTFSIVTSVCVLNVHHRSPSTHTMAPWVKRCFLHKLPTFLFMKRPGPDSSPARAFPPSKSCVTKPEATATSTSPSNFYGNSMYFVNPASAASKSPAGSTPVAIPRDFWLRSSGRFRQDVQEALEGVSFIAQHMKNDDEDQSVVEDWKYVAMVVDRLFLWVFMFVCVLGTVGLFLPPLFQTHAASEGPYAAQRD
T3 sequence (P32297 whole entry): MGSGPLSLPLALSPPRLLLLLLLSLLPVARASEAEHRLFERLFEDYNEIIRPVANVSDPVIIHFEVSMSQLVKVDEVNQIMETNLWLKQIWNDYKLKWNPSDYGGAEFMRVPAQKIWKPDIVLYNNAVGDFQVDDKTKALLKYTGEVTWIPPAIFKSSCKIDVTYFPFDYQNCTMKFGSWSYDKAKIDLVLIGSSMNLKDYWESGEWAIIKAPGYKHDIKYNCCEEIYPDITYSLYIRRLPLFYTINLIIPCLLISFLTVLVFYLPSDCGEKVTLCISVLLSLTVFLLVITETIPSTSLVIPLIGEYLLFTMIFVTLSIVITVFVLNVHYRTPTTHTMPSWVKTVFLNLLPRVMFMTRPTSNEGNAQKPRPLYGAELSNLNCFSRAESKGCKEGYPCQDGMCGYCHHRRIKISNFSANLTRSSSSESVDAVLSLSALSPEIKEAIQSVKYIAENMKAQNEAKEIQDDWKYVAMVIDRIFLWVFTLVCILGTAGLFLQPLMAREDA
T4 sequence (P36544 whole entry): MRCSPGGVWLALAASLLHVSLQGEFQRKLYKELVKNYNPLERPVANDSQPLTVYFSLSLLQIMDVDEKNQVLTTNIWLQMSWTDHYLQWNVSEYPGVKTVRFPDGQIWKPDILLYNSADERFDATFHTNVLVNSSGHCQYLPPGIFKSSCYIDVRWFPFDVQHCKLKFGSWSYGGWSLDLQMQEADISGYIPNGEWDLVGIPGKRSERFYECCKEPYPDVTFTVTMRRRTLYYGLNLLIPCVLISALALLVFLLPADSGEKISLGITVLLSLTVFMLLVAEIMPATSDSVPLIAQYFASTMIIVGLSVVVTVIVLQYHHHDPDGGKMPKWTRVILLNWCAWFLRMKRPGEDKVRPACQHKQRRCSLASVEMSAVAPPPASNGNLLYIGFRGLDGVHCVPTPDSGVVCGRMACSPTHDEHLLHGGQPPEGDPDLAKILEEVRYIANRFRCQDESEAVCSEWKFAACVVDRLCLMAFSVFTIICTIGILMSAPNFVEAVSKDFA
T1 sequence (P04757 whole entry): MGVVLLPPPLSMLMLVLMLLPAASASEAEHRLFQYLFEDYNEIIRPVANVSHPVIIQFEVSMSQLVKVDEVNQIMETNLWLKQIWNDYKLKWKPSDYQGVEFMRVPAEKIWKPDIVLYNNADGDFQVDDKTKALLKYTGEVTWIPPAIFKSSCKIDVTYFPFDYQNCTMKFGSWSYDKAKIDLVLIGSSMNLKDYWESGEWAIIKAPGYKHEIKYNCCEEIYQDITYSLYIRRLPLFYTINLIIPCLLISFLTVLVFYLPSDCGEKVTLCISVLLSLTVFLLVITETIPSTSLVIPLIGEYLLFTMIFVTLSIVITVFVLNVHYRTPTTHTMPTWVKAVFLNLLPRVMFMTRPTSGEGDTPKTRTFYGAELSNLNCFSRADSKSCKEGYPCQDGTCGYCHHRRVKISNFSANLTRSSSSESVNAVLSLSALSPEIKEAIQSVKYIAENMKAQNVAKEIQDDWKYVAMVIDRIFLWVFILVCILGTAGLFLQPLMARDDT
T1 sequence (P12392 whole entry): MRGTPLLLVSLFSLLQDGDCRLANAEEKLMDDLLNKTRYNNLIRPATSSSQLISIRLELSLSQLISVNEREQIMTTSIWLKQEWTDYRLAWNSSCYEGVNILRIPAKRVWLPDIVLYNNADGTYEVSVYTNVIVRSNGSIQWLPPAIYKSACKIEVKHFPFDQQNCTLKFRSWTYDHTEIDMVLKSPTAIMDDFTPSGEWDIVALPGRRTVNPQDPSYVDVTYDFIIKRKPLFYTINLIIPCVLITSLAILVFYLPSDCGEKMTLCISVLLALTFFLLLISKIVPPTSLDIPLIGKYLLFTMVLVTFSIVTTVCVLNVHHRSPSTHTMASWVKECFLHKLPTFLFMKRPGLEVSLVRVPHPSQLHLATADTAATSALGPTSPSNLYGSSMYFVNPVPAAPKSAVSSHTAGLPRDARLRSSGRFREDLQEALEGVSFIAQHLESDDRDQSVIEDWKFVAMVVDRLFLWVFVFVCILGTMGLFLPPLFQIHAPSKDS
Neuronal acetylcholine receptor; alpha4/beta4, sequence (P09483 whole entry): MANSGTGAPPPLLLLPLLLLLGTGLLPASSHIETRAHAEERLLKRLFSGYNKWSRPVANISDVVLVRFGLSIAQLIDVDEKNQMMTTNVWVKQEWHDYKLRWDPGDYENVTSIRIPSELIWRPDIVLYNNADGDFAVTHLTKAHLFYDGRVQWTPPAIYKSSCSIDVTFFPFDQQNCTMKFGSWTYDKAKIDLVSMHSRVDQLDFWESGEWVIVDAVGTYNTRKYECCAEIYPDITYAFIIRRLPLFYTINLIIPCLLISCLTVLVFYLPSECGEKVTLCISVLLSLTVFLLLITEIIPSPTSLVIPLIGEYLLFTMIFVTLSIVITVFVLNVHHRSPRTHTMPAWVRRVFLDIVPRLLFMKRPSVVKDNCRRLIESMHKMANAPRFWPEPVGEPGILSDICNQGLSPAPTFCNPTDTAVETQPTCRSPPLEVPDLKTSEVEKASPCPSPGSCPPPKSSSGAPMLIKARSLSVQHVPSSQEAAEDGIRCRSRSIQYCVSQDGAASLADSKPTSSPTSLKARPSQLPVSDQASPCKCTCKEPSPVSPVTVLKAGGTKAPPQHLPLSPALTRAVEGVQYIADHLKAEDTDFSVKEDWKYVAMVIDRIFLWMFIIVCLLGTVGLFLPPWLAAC
Neuronal acetylcholine receptor; alpha4/beta4, sequence (P12392 whole entry): as the sequence (P12392 whole entry) above
Neuronal acetylcholine receptor; alpha4/beta2 (Rattus norvegicus, UniProt P09483+P12390), sequence (P09483 whole entry): as the sequence (P09483 whole entry) above
Neuronal acetylcholine receptor; alpha4/beta2 (Rattus norvegicus, UniProt P09483+P12390), sequence (P12390 whole entry): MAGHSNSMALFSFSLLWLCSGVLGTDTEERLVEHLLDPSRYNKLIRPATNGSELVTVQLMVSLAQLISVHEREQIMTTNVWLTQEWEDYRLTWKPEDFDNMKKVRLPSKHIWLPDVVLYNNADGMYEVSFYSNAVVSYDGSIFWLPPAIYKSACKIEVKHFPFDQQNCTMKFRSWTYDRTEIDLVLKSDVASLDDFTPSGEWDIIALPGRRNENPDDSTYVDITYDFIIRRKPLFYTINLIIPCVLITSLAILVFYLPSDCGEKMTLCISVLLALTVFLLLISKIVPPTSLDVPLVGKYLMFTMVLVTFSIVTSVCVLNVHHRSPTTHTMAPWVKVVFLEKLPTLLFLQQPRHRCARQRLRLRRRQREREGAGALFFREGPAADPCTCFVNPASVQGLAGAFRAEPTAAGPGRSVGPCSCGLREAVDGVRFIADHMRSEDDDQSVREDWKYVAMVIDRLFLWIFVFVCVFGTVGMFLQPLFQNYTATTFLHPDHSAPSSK

On to `CC(CCOC(=O)N1CCCC1)N(C)C` (configuration not stated), for which the results for the Ki in [1], in assay [2] and in assay [3] were 0.21 µM, 25 µM and 2.2 µM, respectively.

For `CC1CN(C(=O)OCC[C@H](C)N(C)C)C1`, the figures for the Ki in assay [1], in [2] and in assay [3] were 0.057 µM, 100 µM and 7.1 µM, respectively.

With `CC(CCOC(=O)c1ccccc1)N(C)C` (configuration not stated), the Ki in assay [1] was 0.32 µM; in assay [2], 100 µM; in assay [4], 190 µM; in [3], 10 µM.

Consider `CC(CCOC(=O)N1CCC1C)N(C)C` (configuration not stated), for which the Activity in assay [5] was determined as 89%. Besides, the Ki in [1] is 0.015 µM; in assay [2], 2.5 µM; in assay [6] (read-out: Ki), 0.0054 µM; in assay [6] (read-out: pKi (converted)), 5.01 µM; in [4], more than 1000 µM; in assay [3], 0.23 µM.

`CC(CCOC(=O)n1cccc1)N(C)C` (configuration not stated) returned an Activity in assay [5] of 27%. In addition, the Ki was 0.31 µM in [1]; 100 µM in assay [2]; 0.1 µM in [6] (read-out: Ki); 316 µM in assay [6] (read-out: pKi (converted)); more than 1000 µM in assay [4]; 11 µM in assay [3].

Take `CC(CCOC(=O)N1CCC1)N(C)C` (configuration not stated): the EC50 in assay [7] is 7.1 µM; in assay [9] (read-out: EC50), more than 320 µM; in [9] (read-out: pEC50 (converted)), more than 316 µM. Also, the results for the Activity in assay [8], in assay [5] and in [10] were 23%, 106% and 66%, respectively. Moreover, the Ki is 0.0051 µM in assay [1]; 11 µM in assay [2]; 0.023 µM in assay [6] (read-out: Ki); 25.1 µM in assay [6] (read-out: pKi (converted)); 0.19 µM in [3].

In the case of `CC(CCOC(=O)C1CCC1)N(C)C` (configuration not stated), in [5], the Activity came out at 85%. The Ki is 0.1 µM in assay [1], 3.5 µM in assay [2], 290 µM in [4] and 0.46 µM in assay [3]. In [6] (read-out: EC50), the EC50 is 8.5 µM.

In [5], `CC(CCOC(=O)N(C)C)N(C)C` (configuration not stated) displayed an Activity of 105%. The Ki in assay [1] was 0.02 µM; in assay [2], 0.42 µM; in assay [6] (read-out: Ki), 0.0077 µM; in assay [6] (read-out: pKi (converted)) it was 7.94 µM; in assay [4] it was more than 1000 µM; in assay [3], 0.15 µM.

For `CC(CCOC(=O)N1CCCCC1)N(C)C` (configuration not stated), the Ki in [1] was found to be 0.091 µM; in assay [2], 2.6 µM; in assay [3] it was 0.35 µM.

The compound `CC(CCOC(=O)N1CC(C)(C)C1)N(C)C` (configuration not stated) showed an Activity in assay [5] of 43%. The Ki in [1] was 0.058 µM; in assay [2], 300 µM; in [6] (read-out: Ki) it was 0.3 µM; in assay [6] (read-out: pKi (converted)), 316 µM; in assay [3] it was 0.72 µM.

Consider `CC(CCOC(=O)C1CC1)N(C)C` (configuration not stated), for which the Activity in assay [5] was determined as 105%. Further, the Ki stood at 0.0038 µM in assay [1], 4.2 µM in assay [2], 280 µM in [4] and 0.26 µM in assay [3]. For the same compound, the EC50 in [6] (read-out: pEC50 (converted)) is 7.94 µM.

Regarding `CC(C)C(=O)OCCC(C)N(C)C` (configuration not stated), the Activity in [5] is 100%. Also, the Ki was 0.03 µM in assay [1], 8.5 µM in [2], more than 1000 µM in assay [4] and 0.76 µM in assay [3]. In assay [6] (read-out: EC50), the EC50 was found to be 24 µM.

Regarding `CC1CN(C(=O)OCC[C@@H](C)N(C)C)C1`, the Ki was 0.00091 µM in [1], 19 µM in assay [2] and 0.18 µM in assay [3].

The compound `CC(=O)OCCC(C)N(C)C` (configuration not stated) registered an Activity in assay [5] of 97%. For the same compound, the Ki in [1] was 0.065 µM; in [2], 4.1 µM; in [4] it was more than 1000 µM; in [3] it was 0.37 µM. Further, the EC50 in [6] (read-out: EC50) stood at 23 µM.

The compound `CC(CCOC(=O)N1CCC1(C)C)N(C)C` (configuration not stated) came in with an Activity in assay [5] of 90%. Besides, the Ki in assay [1] is 0.21 µM; in [2], 25 µM; in assay [6] (read-out: Ki), 0.051 µM; in assay [6] (read-out: pKi (converted)), 50.1 µM; in assay [3], 3.2 µM.

On to `CC1CN(C(=O)OCCC(C)N(C)C)C1` (configuration not stated), for which the EC50 is 85 µM in assay [7]; more than 320 µM in assay [9] (read-out: EC50); more than 316 µM in [9] (read-out: pEC50 (converted)); more than 320 µM in assay [11] (read-out: EC50); more than 316 µM in [11] (read-out: pEC50 (converted)). Also, the Activity in [8] worked out at 12%; in assay [12], 0.9%; in [5], 91%; in [10], 9.5%. The Ki was 0.0021 µM in [1]; 23 µM in [2]; 0.048 µM in assay [6] (read-out: Ki); 50.1 µM in assay [6] (read-out: pKi (converted)); more than 1000 µM in assay [4]; 0.26 µM in assay [3].

Consider `CC(CCOC(=O)N1CC(F)(F)C1)N(C)C` (configuration not stated), for which the Activity in assay [5] is 75%. Further, the Ki in assay [1] is 0.058 µM; in [3], 1.6 µM.
